The source made the active and inactive calls. The rule behind the calls is not given here.
Assays:
[1] = biological target: 5-hydroxytryptamine receptor 1B (Homo sapiens, UniProt P28222); assay: Displacement of [3H]5-hydroxytryptamine from human cloned 5HT1B receptor expressed in CHOK1 cells by liquid scintillation counting; format: cell-based, CHO-K1
[2] = biological target: 5-hydroxytryptamine receptor 1D (Homo sapiens, UniProt P28221); assay: Displacement of [3H]5-hydroxytryptamine from human cloned 5HT1D receptor expressed in CHOK1 cells by liquid scintillation counting; format: cell-based, CHO-K1
Chain of 5-hydroxytryptamine receptor 1D (P28221 whole entry): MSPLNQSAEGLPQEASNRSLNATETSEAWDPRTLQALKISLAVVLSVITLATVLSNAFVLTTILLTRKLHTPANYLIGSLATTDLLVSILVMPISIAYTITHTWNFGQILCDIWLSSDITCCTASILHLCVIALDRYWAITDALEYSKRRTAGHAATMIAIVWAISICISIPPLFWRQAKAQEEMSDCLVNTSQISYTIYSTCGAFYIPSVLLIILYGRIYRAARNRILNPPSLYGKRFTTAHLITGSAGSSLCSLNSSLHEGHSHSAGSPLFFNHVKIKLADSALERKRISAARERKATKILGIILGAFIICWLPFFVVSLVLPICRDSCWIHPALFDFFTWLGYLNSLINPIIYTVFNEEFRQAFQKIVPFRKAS
Method in brief: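 Membranes from CHO-K1 cells expressing cloned human 5-HT1D were purchased. Stopped by filtration over GF/B filters and counted by liquid scintillation. Ki derived from IC50 by Cheng-Prusoff. Each value is the mean of more than two runs done in duplicate or triplicate.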

[3] = Displacement of [3H]5-hydroxytryptamine from rhesus monkey cloned 5HT1F receptor expressed in African green monkey COS7 cells by liquid scintillation counting; format: cell-based, Macaca mulatta; details: cos-7
Method in brief: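 Rhesus monkey 5-HT1F cloned by PCR into pcDNA3.1 and transiently transfected into COS-7 cells. Membranes prepared by homogenization in 50 mM Tris-HCl, 5 mM EDTA, pH 7.4. Filtered over GF/B and counted by liquid scintillation. Ki calculated via Cheng-Prusoff. Mean of more than two runs in duplicate or triplicate.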

[4] = biological target: 5-hydroxytryptamine receptor 1B (Oryctolagus cuniculus) (UniProt P49144); assay: Agonist activity at rabbit 5HT1B receptor assessed as induction of saphenous vein contraction at 30 uM after 5 mins; format: functional, tissue-based
Chain of 5-hydroxytryptamine receptor 1B (Oryctolagus cuniculus) (P49144 whole entry): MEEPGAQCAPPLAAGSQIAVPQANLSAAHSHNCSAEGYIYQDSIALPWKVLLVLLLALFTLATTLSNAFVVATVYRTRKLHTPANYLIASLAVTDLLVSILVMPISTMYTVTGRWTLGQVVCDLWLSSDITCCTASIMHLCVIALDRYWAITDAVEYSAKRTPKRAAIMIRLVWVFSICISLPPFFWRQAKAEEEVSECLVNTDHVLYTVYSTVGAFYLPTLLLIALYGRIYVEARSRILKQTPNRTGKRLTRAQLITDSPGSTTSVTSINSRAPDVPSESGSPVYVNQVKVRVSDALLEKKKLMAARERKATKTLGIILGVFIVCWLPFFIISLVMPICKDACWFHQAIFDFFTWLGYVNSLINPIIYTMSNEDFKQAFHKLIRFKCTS

[5] = biological target: Beta-2 adrenergic receptor (Homo sapiens, UniProt P07550); assay: Binding affinity to human adrenergic beta2 receptor
Chain of Beta-2 adrenergic receptor (P07550 whole entry): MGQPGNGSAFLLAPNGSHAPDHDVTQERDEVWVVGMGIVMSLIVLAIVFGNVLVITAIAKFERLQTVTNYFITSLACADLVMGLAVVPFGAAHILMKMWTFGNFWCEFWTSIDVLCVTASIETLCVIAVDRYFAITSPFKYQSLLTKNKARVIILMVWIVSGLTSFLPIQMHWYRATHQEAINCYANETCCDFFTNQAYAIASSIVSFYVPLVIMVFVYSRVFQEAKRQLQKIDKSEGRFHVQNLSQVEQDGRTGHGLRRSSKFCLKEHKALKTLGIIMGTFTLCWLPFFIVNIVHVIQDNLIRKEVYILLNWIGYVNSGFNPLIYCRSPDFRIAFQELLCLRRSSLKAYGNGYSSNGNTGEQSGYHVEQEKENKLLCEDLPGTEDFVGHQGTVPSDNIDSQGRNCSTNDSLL

[6] = biological target: T1, Muscarinic acetylcholine receptor M2 (Homo sapiens, UniProt P08172); assay: Binding affinity to human muscarinic M2 receptor
T1 sequence (P08172 whole entry): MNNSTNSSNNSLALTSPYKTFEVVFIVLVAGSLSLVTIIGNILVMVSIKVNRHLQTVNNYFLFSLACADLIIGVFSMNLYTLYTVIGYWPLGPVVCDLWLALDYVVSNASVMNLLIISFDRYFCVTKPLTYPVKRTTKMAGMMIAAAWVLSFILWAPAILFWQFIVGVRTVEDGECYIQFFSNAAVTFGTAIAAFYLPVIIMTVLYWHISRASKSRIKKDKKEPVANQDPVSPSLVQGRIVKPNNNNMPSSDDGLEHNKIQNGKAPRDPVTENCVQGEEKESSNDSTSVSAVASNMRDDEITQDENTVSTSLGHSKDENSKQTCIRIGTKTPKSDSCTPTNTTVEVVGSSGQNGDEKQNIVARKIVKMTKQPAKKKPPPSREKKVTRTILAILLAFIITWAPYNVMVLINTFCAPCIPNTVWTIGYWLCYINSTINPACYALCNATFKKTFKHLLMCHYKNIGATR

[7] = biological target: Muscarinic acetylcholine receptor M3 (Homo sapiens, UniProt P20309); assay: Binding affinity to human muscarinic M3 receptor
Chain of Muscarinic acetylcholine receptor M3 (P20309 whole entry): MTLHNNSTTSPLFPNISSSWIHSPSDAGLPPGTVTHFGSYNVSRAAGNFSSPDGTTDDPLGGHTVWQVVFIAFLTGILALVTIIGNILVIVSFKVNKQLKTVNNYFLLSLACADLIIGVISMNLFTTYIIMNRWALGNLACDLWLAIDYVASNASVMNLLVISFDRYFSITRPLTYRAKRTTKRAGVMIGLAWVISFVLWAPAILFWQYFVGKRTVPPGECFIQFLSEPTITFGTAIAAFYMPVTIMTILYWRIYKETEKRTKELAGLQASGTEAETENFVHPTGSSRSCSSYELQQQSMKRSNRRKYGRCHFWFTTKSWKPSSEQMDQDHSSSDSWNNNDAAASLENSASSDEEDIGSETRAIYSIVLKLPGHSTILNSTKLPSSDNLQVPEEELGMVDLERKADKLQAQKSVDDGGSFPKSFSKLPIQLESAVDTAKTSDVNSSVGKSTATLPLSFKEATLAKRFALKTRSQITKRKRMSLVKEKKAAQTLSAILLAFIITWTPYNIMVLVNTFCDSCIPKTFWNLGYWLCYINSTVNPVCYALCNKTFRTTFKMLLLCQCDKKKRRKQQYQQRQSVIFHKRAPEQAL

D(2) dopamine receptor = D(2) dopamine receptor (Homo sapiens, UniProt P14416); assay: Binding affinity to human dopamine D2 receptor
Chain of D(2) dopamine receptor (P14416 whole entry): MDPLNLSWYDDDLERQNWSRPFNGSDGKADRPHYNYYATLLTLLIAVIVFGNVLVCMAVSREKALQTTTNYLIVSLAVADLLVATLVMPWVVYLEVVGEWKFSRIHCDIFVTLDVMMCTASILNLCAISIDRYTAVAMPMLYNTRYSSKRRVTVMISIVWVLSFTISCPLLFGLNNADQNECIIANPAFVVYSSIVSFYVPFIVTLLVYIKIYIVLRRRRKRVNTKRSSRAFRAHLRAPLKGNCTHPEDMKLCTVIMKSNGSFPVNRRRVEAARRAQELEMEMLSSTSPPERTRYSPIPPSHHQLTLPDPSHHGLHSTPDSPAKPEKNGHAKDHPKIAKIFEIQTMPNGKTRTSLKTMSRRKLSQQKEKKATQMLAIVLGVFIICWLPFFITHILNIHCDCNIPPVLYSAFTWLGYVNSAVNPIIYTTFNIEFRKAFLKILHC

[8] = biological target: T2, 5-hydroxytryptamine receptor 1A (Homo sapiens, UniProt P08908); assay: Binding affinity to 5HT1A receptor
T2 sequence (P08908 whole entry): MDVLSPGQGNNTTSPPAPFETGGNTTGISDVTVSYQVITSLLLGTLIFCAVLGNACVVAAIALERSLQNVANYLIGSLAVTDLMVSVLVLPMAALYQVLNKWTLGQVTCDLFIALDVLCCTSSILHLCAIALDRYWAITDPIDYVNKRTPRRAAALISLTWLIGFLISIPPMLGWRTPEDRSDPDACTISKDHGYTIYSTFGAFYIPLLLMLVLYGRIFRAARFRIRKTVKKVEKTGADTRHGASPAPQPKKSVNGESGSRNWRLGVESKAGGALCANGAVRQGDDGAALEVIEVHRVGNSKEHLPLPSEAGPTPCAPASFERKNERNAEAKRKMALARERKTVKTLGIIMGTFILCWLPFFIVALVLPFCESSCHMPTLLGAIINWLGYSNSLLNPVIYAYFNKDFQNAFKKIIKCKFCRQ

[9] = Displacement of [3H]5-hydroxytryptamine from human cloned 5HT1D receptor expressed in CHOK1 cells by liquid scintillation counting; details: cho-k1
[10] = biological target: 5-hydroxytryptamine receptor 1B (Oryctolagus cuniculus) (UniProt P49144); assay: Antagonist activity at rabbit 5HT1B receptor assessed as inhibition of sumatriptan-induced saphenous vein contraction at 30 uM; format: functional, tissue-based; design: scale not given: the % may be the effect or the level left

Chain of 5-hydroxytryptamine receptor 1B (P28222 whole entry): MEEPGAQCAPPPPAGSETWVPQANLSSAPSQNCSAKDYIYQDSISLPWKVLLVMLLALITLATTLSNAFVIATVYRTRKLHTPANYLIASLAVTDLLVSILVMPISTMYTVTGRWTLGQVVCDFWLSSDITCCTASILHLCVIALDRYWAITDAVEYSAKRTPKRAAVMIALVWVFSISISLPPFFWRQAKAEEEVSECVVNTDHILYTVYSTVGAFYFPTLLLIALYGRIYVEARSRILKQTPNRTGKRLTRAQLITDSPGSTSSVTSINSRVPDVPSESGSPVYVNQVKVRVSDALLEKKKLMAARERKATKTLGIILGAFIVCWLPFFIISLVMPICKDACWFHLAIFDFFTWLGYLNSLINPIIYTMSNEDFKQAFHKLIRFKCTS

| SMILES | Ki [1] | Ki [2] | Ki [3] | other results |
| --- | --- | --- | --- | --- |
| O=C(Nc1ccc2[nH]cc(C3CCN(Cc4ccccc4)CC3)c2c1)c1ccc(F)cc1 | > 1000 nM | > 1000 nM | 32 nM |  |
| O=C(Nc1ccc2[nH]cc(C3CCN(CC(N4CCC(c5c[nH]c6ccc(NC(=O)c7ccc(F)cc7)cc56)CC4)C(F)(F)F)CC3)c2c1)c1ccc(F)cc1 (configuration not stated) | > 1000 nM | > 1000 nM | 24 nM |  |
| O=C(Nc1ccc2[nH]cc(C3CCN(C/C=C/CN4CCC(c5c[nH]c6ccc(NC(=O)c7ccc(F)cc7)cc56)CC4)CC3)c2c1)c1ccc(F)cc1 | 103 nM | 24 nM | > 1000 nM |  |
| CN1CCC(c2c[nH]c3ccc(N)cc23)CC1 | 353 nM | 39.6 nM | > 10000 nM |  |
| CN1CCC(c2c[nH]c3ccc(NC(=O)CCCC(=O)Nc4ccc5[nH]cc(C6CCN(C)CC6)c5c4)cc23)CC1 | 0.76 nM | 0.95 nM | > 10000 nM |  |
| CN1CCC(c2c[nH]c3ccc(NC(=O)CC(=O)Nc4ccc5[nH]cc(C6CCN(C)CC6)c5c4)cc23)CC1 | 16 nM | 3.4 nM | > 10000 nM |  |
| CNS(=O)(=O)Cc1ccc2[nH]cc(CCN(C)C)c2c1 |  |  | 234 nM |  |
| O=C(Nc1ccc2[nH]cc(C3CCN(Cc4cccc(CN5CCC(c6c[nH]c7ccc(NC(=O)c8ccc(F)cc8)cc67)CC5)c4)CC3)c2c1)c1ccc(F)cc1 | 453 nM | 151 nM | > 1000 nM |  |
| CN1CCC(c2c[nH]c3ccc(NC(=O)c4ccc(F)cc4)cc23)CC1 |  |  | 3 nM |  |
| NC(=O)C(CN1CCC(c2c[nH]c3ccc(NC(=O)c4ccc(F)cc4)cc23)CC1)N1CCC(c2c[nH]c3ccc(NC(=O)c4ccc(F)cc4)cc23)CC1 (configuration not stated) | > 1000 nM | > 1000 nM | 48 nM |  |
| NCCc1c[nH]c2ccc(O)cc12 [SEROTONIN] |  |  | 35 nM |  |
| CN1CCC(c2c[nH]c3ccc(NC(=O)CCCCCCCCCCCCCC(=O)Nc4ccc5[nH]cc(C6CCN(C)CC6)c5c4)cc23)CC1 | 0.58 nM | 2.3 nM | > 10000 nM |  |
| NC(=O)c1ccc2[nH]cc(C3=CCC(NCCCCCCCNC4CC=C(c5c[nH]c6ccc(C(N)=O)cc56)CC4)CC3)c2c1 (configuration not stated) |  |  |  | IC50 [8]: 1.83 nM; IC50 [9]: 0.05 nM |
| CN1CCC(c2c[nH]c3ccc(NC(=O)CCCCCCCCCCCCCCC(=O)Nc4ccc5[nH]cc(C6CCN(C)CC6)c5c4)cc23)CC1 | 0.81 nM | 11.3 nM | > 10000 nM |  |

More lines, main results first:

| Ki [1] | Ki [2] | SMILES | Ki [3] | other results |
| --- | --- | --- | --- | --- |
| 79 nM | 0.3 nM | O=C(Nc1ccc2[nH]cc(C3CCN(CCCCCCCN4CCC(c5c[nH]c6ccc(NC(=O)c7ccc(F)cc7)cc56)CC4)CC3)c2c1)c1ccc(F)cc1 | > 10000 nM | Activity [4]: inactive; IC50 [5]: > 10000 nM; IC50 [6]: 3200 nM; IC50 [7]: > 50000 nM; IC50 (D(2) dopamine receptor): 700 nM |
| > 1000 nM | > 1000 nM | O=C(Nc1ccc2[nH]cc(C3CCN(CCO)CC3)c2c1)c1ccc(F)cc1 | 9 nM |  |
| 100 nM | 0.6 nM | O=C(Nc1ccc2[nH]cc(C3CCN(CCCCCCN4CCC(c5c[nH]c6ccc(NC(=O)c7ccc(F)cc7)cc56)CC4)CC3)c2c1)c1ccc(F)cc1 | > 10000 nM |  |
| 0.1 nM | 1.4 nM | CN1CCC(c2c[nH]c3ccc(NC(=O)CCCCCCCCCCCC(=O)Nc4ccc5[nH]cc(C6CCN(C)CC6)c5c4)cc23)CC1 | > 10000 nM |  |
| 126 nM | 13 nM | O=C(Nc1ccc2[nH]cc(C3CCN(CCCCCCCCCCCN4CCC(c5c[nH]c6ccc(NC(=O)c7ccc(F)cc7)cc56)CC4)CC3)c2c1)c1ccc(F)cc1 | > 10000 nM |  |
| 1.3 nM | 0.9 nM | CN1CCC(c2c[nH]c3ccc(NC(=O)CCCCCCC(=O)Nc4ccc5[nH]cc(C6CCN(C)CC6)c5c4)cc23)CC1 | > 10000 nM |  |
| > 10000 nM | 219 nM | O=C(Nc1ccc2[nH]cc(C3CCN(CCN4CCC(c5c[nH]c6ccc(NC(=O)c7ccc(F)cc7)cc56)CC4)CC3)c2c1)c1ccc(F)cc1 | > 10000 nM |  |
| 38 nM | 13 nM | O=C(Nc1ccc2[nH]cc(C3CCN(CCCCCCCCCCN4CCC(c5c[nH]c6ccc(NC(=O)c7ccc(F)cc7)cc56)CC4)CC3)c2c1)c1ccc(F)cc1 | > 10000 nM |  |
| > 1000 nM | > 1000 nM | O=C(Nc1ccc2[nH]cc(C3CCN(CCN4CCCCC4)CC3)c2c1)c1ccc(F)cc1 | > 1000 nM |  |
| 1.3 nM | 0.9 nM | CN1CCC(c2c[nH]c3ccc(NC(=O)CCCCCCCCCC(=O)Nc4ccc5[nH]cc(C6CCN(C)CC6)c5c4)cc23)CC1 | > 10000 nM |  |
| > 1000 nM | > 1000 nM | CCCCCCCCN1CCC(c2c[nH]c3ccc(NC(=O)c4ccc(F)cc4)cc23)CC1 | > 10000 nM |  |
| 0.79 nM | 0.95 nM | CN1CCC(c2c[nH]c3ccc(NC(=O)CCCCCCCCC(=O)Nc4ccc5[nH]cc(C6CCN(C)CC6)c5c4)cc23)CC1 | > 10000 nM |  |
| 32 nM | 3.9 nM | O=C(Nc1ccc2[nH]cc(C3CCN(CCOCCOCCOCCN4CCC(c5c[nH]c6ccc(NC(=O)c7ccc(F)cc7)cc56)CC4)CC3)c2c1)c1ccc(F)cc1 | 28 nM |  |
| > 10000 nM | 13 nM | O=C(Nc1ccc2[nH]cc(C3CCN(CCCCCCCCCCCCN4CCC(c5c[nH]c6ccc(NC(=O)c7ccc(F)cc7)cc56)CC4)CC3)c2c1)c1ccc(F)cc1 | > 10000 nM |  |
| 18 nM | 1.5 nM | O=C(Nc1ccc2[nH]cc(C3CCN(CCOCCOCCN4CCC(c5c[nH]c6ccc(NC(=O)c7ccc(F)cc7)cc56)CC4)CC3)c2c1)c1ccc(F)cc1 | 27 nM |  |
| 126 nM | 1 nM | O=C(Nc1ccc2[nH]cc(C3CCN(CCCCCCCCCN4CCC(c5c[nH]c6ccc(NC(=O)c7ccc(F)cc7)cc56)CC4)CC3)c2c1)c1ccc(F)cc1 | > 10000 nM |  |
| > 1000 nM | > 1000 nM | O=C(O)CCCCCCCCCN1CCC(c2c[nH]c3ccc(NC(=O)c4ccc(F)cc4)cc23)CC1 | > 1000 nM |  |
| > 1000 nM | > 1000 nM | CN(C)CCCN1CCC(c2c[nH]c3ccc(NC(=O)c4ccc(F)cc4)cc23)CC1 | 124 nM |  |
| 0.5 nM | 1.7 nM | CN1CCC(c2c[nH]c3ccc(NC(=O)CCCCCCCCCCCCC(=O)Nc4ccc5[nH]cc(C6CCN(C)CC6)c5c4)cc23)CC1 | > 10000 nM | Activity [4]: 24%; Activity [10]: 58% |
| > 10000 nM | 79 nM | O=C(Nc1ccc2[nH]cc(C3CCN(CCCN4CCC(c5c[nH]c6ccc(NC(=O)c7ccc(F)cc7)cc56)CC4)CC3)c2c1)c1ccc(F)cc1 | > 10000 nM |  |

— ChEMBL document CHEMBL1150432 (J Med Chem, 2008)
